As a reminder, the IC50 is the concentration at which inhibition is half-maximal. Higher therefore signals lower potency.

T1 sequence (P22303 whole entry): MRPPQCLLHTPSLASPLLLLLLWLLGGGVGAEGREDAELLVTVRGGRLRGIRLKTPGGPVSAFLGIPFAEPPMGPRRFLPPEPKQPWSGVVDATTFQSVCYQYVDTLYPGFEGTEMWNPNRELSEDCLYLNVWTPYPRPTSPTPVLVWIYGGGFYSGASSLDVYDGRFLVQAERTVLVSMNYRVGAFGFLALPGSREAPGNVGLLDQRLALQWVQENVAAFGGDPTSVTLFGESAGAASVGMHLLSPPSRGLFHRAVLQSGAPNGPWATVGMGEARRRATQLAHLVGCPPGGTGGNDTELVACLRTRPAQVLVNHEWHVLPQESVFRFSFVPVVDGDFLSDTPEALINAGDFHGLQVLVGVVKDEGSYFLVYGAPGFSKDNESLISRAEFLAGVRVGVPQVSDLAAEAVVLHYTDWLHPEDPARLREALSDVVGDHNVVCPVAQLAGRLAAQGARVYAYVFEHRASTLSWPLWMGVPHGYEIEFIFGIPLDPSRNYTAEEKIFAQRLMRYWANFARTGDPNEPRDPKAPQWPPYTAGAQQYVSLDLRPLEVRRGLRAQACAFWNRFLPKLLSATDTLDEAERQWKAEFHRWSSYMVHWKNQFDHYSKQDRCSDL

The first experiment concerns the target T1, Acetylcholinesterase (Homo sapiens, UniProt P22303). Kind of experiment: Inhibitory activity against acetylcholinesterase in human erythrocytes. It is filed as cell-based. Summed up:
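Ellman colorimetric assay with human erythrocyte enzyme (AChE or BChE), 0.035 unit/mL, in 0.1 M phosphate buffer pH 8.0 with 340 μM DTNB. Inhibitor preincubated with enzyme 20 min, then 550 μM acetylthiocholine iodide added. […] IC50 read graphically from log concentration–inhibition curves; pIC50 is the mean of two independent measurements.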
For `CNC(=O)Oc1cccc2c1OC[C@@H]1CCN(C)[C@H]21` (stereo in doubt; (-)-4), the IC50 was 22.9 nM. `CNC(=O)Oc1ccc2c(c1)OC[C@@H]1CCN(C)[C@H]21` gave an IC50 of 1950 nM. As for `CNC(=O)Oc1ccc2c(c1)[C@@H]1[C@@H](CCN1C)CO2`, inhibition was half-maximal at 16200 nM (IC50). The molecule `O=C(CCCCCCC(=O)NCCCCCCN1CC[C@H]2COc3ccccc3[C@H]21)NCCCCCCN1CC[C@H]2COc3ccccc3[C@H]21` gave an IC50 of 9770 nM. `CNC(=O)Oc1ccc2c(c1)OC[C@@H]1CC[N+](C)(C)[C@H]21` had a concentration for half-maximal inhibition (IC50) of 1820 nM.

Molecule `CN1CC[C@H]2COc3c(O)cccc3[C@H]21` had an IC50 of 39800 nM. Take `CNC(=O)Oc1cccc2c1OC[C@@H]1CCN(C)[C@H]21` (stereo in doubt; (+)-4): the IC50 is 74.1 nM. Same read-out and setting: with `CNC(=O)Oc1cccc2c1OC[C@@H]1CCN(C)[C@H]21` (stereo in doubt; 4) [listing 1 of 2 here] the figure was 29.5 nM.

Another experiment addresses T1, Acetylcholinesterase.
Molecule `CNC(=O)Oc1ccc2c(c1)[C@]1(C)CCN(C)[C@@H]1N2C` showed a Kc of 250 nM. For `CNC(=O)Oc1cccc2c1OC[C@@H]1CCN(C)[C@H]21` (stereo in doubt; 4) [listing 2 of 2 here], the Kc amounted to 730 nM.

The next experiment has as its target T1, Acetylcholinesterase. The source holds these as a separate data set.
The molecule `CNC(=O)Oc1cccc2c1OC[C@@H]1CCN(C)[C@H]21` (stereo in doubt; 4) [listing 2 of 2 here] displayed a k3 of 26.5 min⁻¹.

(Values after ChEMBL document CHEMBL1134461, “Hexahydrochromeno[4,3-b]pyrrole derivatives as acetylcholinesterase inhibitors” (J Med Chem, 2001).)
